Series [1] relates to MCF7. Description: Cytotoxicity against human MCF7 cells after 48 hrs by MTT assay. To be noted: MCF7, 48 h. The format is functional, cell-based.
Series [2] has as its system A549. Description: Cytotoxicity against human A549 cells after 48 hrs by MTT assay. To be noted: A549, 48 h. The format is functional, cell-based. (Formazan colour is commonly taken as a measure of viable cells.)
Series [3] is described as follows: Cytotoxicity against human C8166 cells by MTT assay. The format is cell-based. The method, boiled down: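 C8166 cells assessed for cytotoxicity by MTT; CC50 derived. AZT positive control.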
The subject of series [4] is HL-60. Kind of series: Cytotoxicity against human HL60 cells after 48 hrs by MTT assay. The series is classed as functional, cell-based. Particulars: HL-60, 48 h.
A short description of series [5]: Therapeutic index, ratio of CC50 for human C8166 cells to EC50 for HIV1. The series is classed as cell-based. Particulars: read-out: Ratio CC50/EC50. The method in brief:
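Therapeutic index computed as CC50 (MTT cytotoxicity in C8166 cells) divided by EC50 (inhibition of HIV-1 cytopathic effect, syncytium formation in microtiter assay).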

The test system of series [6] is Human immunodeficiency virus 1. Description: Antiviral activity against HIV1 assessed as inhibition of cytopathic effect by microtiter syncytium formation infectivity assay. The series is classed as functional, organism-based. The method in brief: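 HIV-1 cytopathic-effect inhibition read as syncytium formation in microtiter format; EC50 derived. AZT positive control.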

The test system of series [7] is SW480. Kind of series: Cytotoxicity against human SW480 cells after 48 hrs by MTT assay. The format is functional, cell-based. To be noted: SW480, 48 h.
Series [8] has as its system SMMC-7721. Description: Cytotoxicity against human SMMC7721 cells after 48 hrs by MTT assay. The format is functional, cell-based. Particulars: SMMC-7721, 48 h.

As for `C=C1[C@@H]([C@H](C)CC/C=C(/C)C(=O)O)CC[C@@]2(C)[C@@H]3CC[C@@H](C(C)(C)C(=O)O)[C@](C)(CC(=O)O)C3=C[C@@H]12`, the IC50 in series [1], in series [2], in series [4], in series [7] and in series [8] was over 10 µM in each case. Also, in series [3], the CC50 was over 200 µM. In series [5], the selectivity ratio is over 2.9. Further, the EC50 in series [6] came out at 68.7 µM.
Turning to `C=C1[C@@H]([C@H](C)CC/C=C(/C)C(=O)O)CC[C@@]2(C)C3=C(C[C@@H]12)[C@@](C)(CC(=O)O)[C@H](C(C)(C)C(=O)O)CC3`, in series [3], the cytotoxic concentration (CC50) is over 200 µM. The selectivity ratio in series [5] is over 1.7. For the same molecule, the EC50 in series [6] turned out to be 120 µM.
As to `C=C1[C@@H]([C@H](C)CC/C=C(/C)C(=O)O)CC[C@@]2(C)[C@@H]3CC[C@H]4C(C)(C)OC(=O)CC[C@]4(C)C3=C[C@@H]12`, the 50% inhibitory concentration (IC50) in series [1], in series [2], in series [4], in series [7] and in series [8] was over 10 µM in each case.
`CC1=C([C@H](C)CC/C=C(/C)C(=O)O)CC[C@@]2(C)[C@@H]3CC[C@H]4C(C)(C)C(=O)CC[C@]4(C)C3=C[C@@H]12`: the 50% inhibitory concentration (IC50) in series [1], in series [2], in series [4], in series [7] and in series [8] was over 10 µM throughout. In series [3], this molecule displayed a CC50 of 116 µM. Besides, the selectivity ratio in series [5] was 1.9. For the same molecule, the EC50 in series [6] came to 62 µM.
Turning to `CO[C@@]12CC[C@H]3C(C)(C)C(=O)CC[C@]3(C)C1=CC1=C(C=O)[C@@H]([C@H](C)CC/C=C(/C)C(=O)O)CC[C@]12C`, the CC50 in series [3] was over 200 µM. Further, in series [5], the selectivity ratio was over 1.7. Also, the EC50 in series [6] came to 116 µM.
Taken in the same sequence, the figures for `C=C1[C@@H]([C@H](C)CC/C=C(/C)C(=O)O)CC[C@@]2(C)[C@@H]3CC[C@@H](C(C)(C)O)[C@](C)(CCC(=O)O)C3=C[C@@H]12` were 143 µM, 2.4 and 58.7 µM.
On to `C=C1[C@@H]([C@H](C)CC/C=C(/C)C(=O)O)CC[C@@]2(C)[C@@H]3CC[C@@H](C(C)(C)O)[C@](C)(CCC(=O)OC)C3=C[C@@H]12`, for which the concentration for half-maximal inhibition (IC50) in series [1], in series [2], in series [4], in series [7] and in series [8] was over 10 µM each time. Further, the midpoint of cytotoxicity in series [3], the CC50, lay at 142 µM. In addition, the selectivity ratio in series [5] amounted to 1.8. Moreover, the EC50 in series [6] was determined as 81.2 µM.
On to `C=C(C)[C@@H]1CC[C@@H]2C(=C[C@@]3(OC)C(=C)[C@@H]([C@H](C)CC/C=C(/C)C(=O)O)CC[C@@]23C)[C@@]1(C)CCC(=O)O`, for which the 50% inhibitory concentration (IC50) in series [1], in series [2], in series [4], in series [7] and in series [8] was over 10 µM each time. The molecule further gave a CC50 in series [3] of 184 µM. Besides, the selectivity ratio in series [5] came to 2.6. For the same molecule, in series [6], the EC50 stood at 70 µM.
For the molecule `C=C1[C@@H]([C@H](C)CC/C=C(/C)C(=O)O)CC[C@@]2(C)[C@@H]3CC[C@@H](C(=C)C)[C@](C)(CCC(=O)O)C3=C[C@@H]12`, the IC50 in series [1], in series [2], in series [4], in series [7] and in series [8] was over 10 µM in each case. In series [3], this molecule registered a CC50 of 203 µM. In series [5], the selectivity ratio is 2.3. Also, the EC50 in series [6] was 88.2 µM.
In series [3], `Cc1cn([C@H]2C[C@H](N=[N+]=[N-])[C@@H](CO)O2)c(=O)[nH]c1=O` [ZIDOVUDINE] displayed a CC50 of 4690 µM. The selectivity ratio in series [5] is over 230000. The EC50 in series [6] came out at 0.02 µM.

What is called IC50 is the concentration that inhibits the measured activity by half. By CC50 is commonly meant the concentration giving 50% cytotoxicity. Broadly, the EC50 is the concentration needed to bring the measured effect to its halfway point.
